Assay results collected from several papers.
Compare with care: the assays were run in different laboratories.
Target: Homeodomain-interacting protein kinase 2 (HIPK2, Homo sapiens, UniProt Q9H2X6)

CCCOc1ccc([C@@H]2[C@@H](C(=O)O)[C@H](c3ccc4c(c3)OCO4)CN2CC(=O)Nc2c(CC)cccc2CC)cc1 gave a remaining binding of 80% (cell-free assay; competition with immobilised ligand; 1 µM).
C[C@@H]1CCN(c2nccc(-c3cnn4ncccc34)n2)C1 has a remaining binding of 61% (binding; 1 µM).
Nc1ncc2c(n1)-c1c([nH]c3ccc(C#CC4CC4)cc13)CCCC2 has a remaining binding of 97% (binding; competition with immobilised ligand; 1 µM).
For CN(C)C(=O)Cn1cc(-c2nc(C3(c4ccc(-c5cnc(N)nc5)cc4)CC3)no2)cn1, the remaining binding was 94% (cell-free assay; competition with immobilised ligand; 1 µM).
The remaining binding of CN(C)c1nccc(-c2cnc3ncccn23)n1 is reported as 36% (binding; 1 µM).
For O=C(Nc1c[nH]nc1C(=O)NC1CCNCC1)c1cc(F)cc(F)c1, the remaining binding was 33% (binding; competition with immobilised ligand; 1 µM).
The remaining binding of O=C(c1ccc(Nc2ncc(Cl)c(-c3ccc(Cl)s3)n2)cc1)N1CCC(N2CCCC2)CC1 is reported as 0.15% (binding; competition with immobilised ligand; 1 µM).
The remaining binding of CC1CCCN1c1nccc(-c2cnn3ncccc23)n1 (stereo not shown) is reported as 100% (binding; 1 µM).
COc1cnc(Nc2cccc(S(N)(=O)=O)c2)nc1N1CCN(c2ccccc2)CC1 gave a remaining binding of 100% (binding; competition with immobilised ligand; 1 µM).
With c1cncc(-c2cccc(Nc3nccc(NC4CCCCC4)n3)c2)c1 the remaining binding was 53% (binding; competition with immobilised ligand; 10 µM).
For C[C@H](NC(=O)c1cnc2n1[C@](C)(Cc1ccc(C#N)cc1)C(=O)N2c1cc(Cl)c(F)c(Cl)c1)C(=O)NC1(c2ccccn2)CC1, the remaining binding was 100% (cell-free assay; competition with immobilised ligand; 1 µM).
The remaining binding of O=C(c1ccc(Nc2nccc(-c3cc4ccccc4s3)n2)cc1)N1CCC(N2CCCC2)CC1 is reported as 8.8% (binding; competition with immobilised ligand; 1 µM).
With NS(=O)(=O)c1cc(NC(=O)C2(c3ccccc3Cl)CC2)ccc1Oc1cccc(Cl)c1 the remaining binding was 88% (cell-free assay; competition with immobilised ligand; 1 µM).
With C[C@@H](c1ccc(-n2cnc3c(N)ncnc32)cc1)N1CCc2nn(C)c(Cc3ccccc3)c2C1=O the remaining binding was 80% (binding; competition with immobilised ligand; 0.1 µM).
The remaining binding of N[C@@H]1CCN(c2nccc(-c3cnn4ncccc34)n2)C1 is reported as 100% (binding; 1 µM).
For Cc1cnc(Nc2ccc(C(=O)N3CCC(N4CCCC4)CC3)cc2)nc1-c1cc2ccccc2s1, the remaining binding was 0.5% (binding; competition with immobilised ligand; 1 µM).
With CN(C)c1nccc(-c2cnn3ncccc23)n1 the remaining binding was 49% (binding; 1 µM).
COc1cnc(Nc2cccc(S(N)(=O)=O)c2)nc1N1CCN(c2ccccc2)C(=O)C1 gave a remaining binding of 100% (binding; competition with immobilised ligand; 1 µM).
With CCC(=O)N[C@@H]1CC[C@H](C(=O)N(C)c2ccc(-c3nc4ccccc4o3)cc2)C1 the remaining binding was 100% (cell-free assay; competition with immobilised ligand; 1 µM).
With CN(c1nccc(-c2cnn3ncccc23)n1)C1CC1 the remaining binding was 100% (binding; 1 µM).
For O=C(NCc1ncc(C(F)(F)F)cc1Cl)c1ccc2c(c1)C1(CCS(=O)(=O)CC1)[C@@H](C1CC1)N2S(=O)(=O)c1ccc(F)cc1, the remaining binding was 72% (cell-free assay; competition with immobilised ligand; 1 µM).
The remaining binding of COc1ncc2cc3ccccc3nc2c1C#N is reported as 98% (cell-free assay; competition with immobilised ligand; 5 µM).
